# High-throughput results as filed in PubChem.
# Only some compounds are listed: those with a hit (about 2.8% of all), similar ones and a draw of the others.
# bCat KO growth – beta-catenin-lacking colon tumor cell growth suppression; HCT116 beta-catenin knockout viability, CellTiter-Glo, 60 h; stronger effect = lower value; viability, % at 10 µM; hit rate 1.5% among 140,000;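 active = viability at or under a set limit, the compound median less 4 SD, cut at about 6% in these data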;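 also: 0% = Hyamine 1622 control at 20 µM and 100% = untreated cell control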
# Yeast life ext – extends the lifespan of yeast; hit rate 0.68% among 130,000; S. cerevisiae growth with nicotinamide, OD615; deaD strain in restrictive glucose medium; inhibition of the nicotinamide effect, % at 10 µM; AID 775;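 active = inhibition above a set limit, placed 3 SD over the median of all compounds, cut at about 26% in these data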;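 also: 0% = nicotinamide-treated wells and 100% = cells grown without nicotinamide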
#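 Test system: DeaD-strain S. cerevisiae / Buffer or medium: restrictive glucose medium / Also added: nicotinamide 1.5 mM / Doses: one concentration, 10 µM, DMSO 0.25% / Schedule: 48 h at 30 °C / Signal: OD615 measurement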
# BB579 growth dn – chemicals that inhibit yeast BB579 growth in restrictive medium (lifespan-shortening candidates); S. cerevisiae BB579 growth, OD615, 48 h; inhibition, % at 10 µM; hit rate 0.51% among 140,000;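 active = inhibition above a set limit, 3 SD over the mean compound inhibition, cut at about 44% in these data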
#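 System: DeaD yeast strain BB579; buffer or medium: CSMM-D dextrose restrictive medium; technique: OD at 615 nm; schedule: 4 h cell preincubation, 48 h compound exposure, 30 °C humidified; doses: single 10 µM dose; controls: amphotericin B 10 µg/mL, positive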
# sdo1 growth – sdo1-depleted yeast growth rescue. S. cerevisiae sdo1-depleted JHY4D growth rescue, OD600 30 h; stronger effect = higher value; pdr5 snq2 efflux-pump mutant strain. hit rate 0.21% among 140,000. z-score at 10 µM;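 active = z-score above 3 at both the 24 hr and the 30 hr optical density reads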;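 also: z-score against mean and SD of all compound wells on the same plate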
# PTEN del growth – PTEN-deleted cell growth suppression | HCT116 PTEN-null viability, CellTiter-Glo, 60 h; stronger effect = lower value | viability, % at 10 µM | hit rate 1.2% among 140,000 | AID 827;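 active = viability at or below a set limit, 4 SD under the median of all tested compounds, cut at about 3.7% in these data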;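 also: PTEN knockout HCT116 line with beta catenin targeted HCT116 as companion control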
# Numbers without * were called inactive; nt = no result shown.
SMILES,bCat KO growth,Yeast life ext,BB579 growth dn,sdo1 growth,PTEN del growth
Cc1cc(/C=C2/NC(=O)N(Cc3ccccc3F)C2=O)c(C)n1C,88.5,26.7*,-54.5,0.92,98.1
O=C(Nc1ccc([N+](=O)[O-])cc1)C1CC1(c1ccccc1)c1ccccc1 (stereo not drawn),73.1,1.3,-17.3,-0.76,66.0
COc1cc(O)oc1C=Nc1ccc(C(F)(F)F)cc1,88.7,-28.5,-10.2,0.65,82.5
O/N=C/c1ccc(OCc2ccccc2)c(Cl)c1,82.8,-5.0,-19.9,-1.59,85.4
COc1ccc(-c2cc(=O)n(-c3nc4ccccc4[nH]3)[nH]2)cc1,95.2,-24.5,95.7*,-0.15,82.7
COc1ccc(S(=O)(=O)N2CCC(C(=O)NCCc3ccccc3)CC2)cc1OC,93.5,-2.0,-9.2,1.11,108.0
Cc1cccc(-n2cnc(C(=O)NC3CCCCCC3)c2)n1,111.4,-23.1,0.0,-0.14,99.2
CC1(C)C(=O)OC(c2cccn2-c2cccc([N+](=O)[O-])c2)C2(CCCCC2)C1=O (stereo not drawn),53.8,2.0,-44.7,-0.82,62.0
CSc1nc2nccc(/C=C\c3ccccc3)n2n1,4.5*,-12.3,-38.7,-0.66,4.3
COc1ccc(OC)c(NC(=S)N2CCN(C/C=C/c3ccccc3)CC2)c1,80.1,43.0*,-37.3,-0.64,80.7
CCN(CC1COc2ccccc2O1)C(=S)Nc1ccccc1 (stereo not drawn),62.9,-10.6,-27.9,0.19,69.4
O=C(CN1C(=O)CSc2ccccc21)Nc1ccc2c(c1)OCCO2,89.5,-12.8,-38.9,-0.59,88.3
CC1CCC(C(C)C)C(OC(=O)Cn2c(-c3ccccc3)[n+](C)c3ccccc32)C1 (stereo not drawn),1.4*,-2.3,-1.0,0.44,1.9*
O=C1/C(=C/c2cccc([N+](=O)[O-])c2)CCc2ccccc21,3.2*,-3.7,-59.5,-1.26,2.0*
CCCN1C(=O)/C(=C/c2ccncc2)SC1=S,83.6,54.3*,-47.9,-0.58,88.8
CCNc1nc(NCC)n2c(SCC(=O)O)nnc2n1,88.7,-3.2,-9.9,0.43,96.7
O=C1c2ccccc2-c2c1cccc2C(=O)N1CCOCC1,96.9,nt,-17.3,0.93,101.6
COC(=O)c1cc(NC(=S)Nc2cc(Cl)cc(Cl)c2)cc(C(=O)OC)c1,66.0,27.1*,-32.4,-2.12,60.6
O=[N+]([O-])c1ccc(N=Cc2ccc(Br)c([N+](=O)[O-])c2)cc1,20.5,-0.7,-12.2,0.97,20.6
CN1C(=O)c2oc3ccccc3c(=O)c2C1c1ccccn1 (stereo not drawn),97.4,31.2*,-4.6,0.48,102.4
Cc1[nH]n(-c2ncc(-c3ccccc3)s2)c(=O)c1C(c1ccc(Cl)cc1)C(C#N)C#N (stereo not drawn),93.2,35.1*,-0.2,-0.89,96.1
FC(F)(F)c1nnc2c(Sc3ccc(Cl)cc3)nc3ccccc3n12,2.8*,-9.9,-46.6,-2.22,5.5
CCOC(=O)C(C(=O)OCC)C(Nc1ccc(Br)cc1)c1ccccc1 (stereo not drawn),1.5*,10.7,-5.8,0.42,1.5*
C=CCN1C(=O)/C(=C2/C(=O)N(CC(=O)O)c3ccccc32)S/C1=N/c1nccs1,101.2,-6.5,-3.3,0.42,96.7
Cc1cc(=O)n(C)c(=O)n1CCCCCCOc1cccc([N+](=O)[O-])c1,66.7,-1.1,3.1,-0.1,68.3
SMILES,bCat KO growth,Yeast life ext,BB579 growth dn,sdo1 growth,PTEN del growth
O=C(Nc1ccc(Cl)cc1)NC1CCCC1Cc1ccco1 (stereo not drawn),9.6,-23.9,-11.1,-1.49,2.9*
Cc1cc(C)n(-c2nc(SCCN(C)C)c3c4c(sc3n2)CCCC4)n1,3.0*,-26.6,-34.3,-1.74,2.0*
Cc1[nH]n(-c2nc(-c3cccc([N+](=O)[O-])c3)cs2)c(=O)c1C,89.9,-2.5,-3.0,-0.88,92.2
CCOc1cc(CNCc2ccncc2)cc(Cl)c1OC,91.4,3.5,-23.9,0.65,106.3
O=[N+]([O-])c1ccc(O)c(N=Cc2sc3ccccc3c2O)c1,1.9*,-0.6,-53.5,1.88,3.7*
COc1ccc(C(=O)/C=C/c2ccc(N3CCCCC3)c([N+](=O)[O-])c2)cc1,98.5,-3.1,-14.9,-0.38,102.6
Cc1cc(C)c(S(=O)(=O)c2ccccc2)c(OC(=O)c2cc(F)c(F)cc2Cl)n1,105.0,43.4*,-67.5,0.19,99.0
Cc1cccc(Nc2nc(-c3ccccn3)cs2)n1,17.2,-25.1,99.7*,-1.8,19.7
Cc1cccc2sc(N(CCCN(C)C)C(=O)CCc3ccccc3)nc12,1.6*,20.8,-10.5,-1.82,1.9*
CC1CCC(C(C)C)C(OC(=O)Cn2c(-c3ccc(F)cc3)[n+](C)c3ccccc32)C1 (stereo not drawn),2.0*,3.4,-36.8,1.53,1.5*
CCCCOC(=O)Cn1c2ccc(OC)cc2c2nc3ccccc3nc21,4.8*,-9.0,-9.8,-0.58,3.1*
Cc1sc2nc(CN3CCC(C)CC3)nc(Cl)c2c1C,0.9*,3.7,-7.8,1.45,0.8*
Cc1nc2ccccc2n1-c1ccccc1,91.4,54.0*,-25.3,-0.74,nt
O=C(c1ccc([N+](=O)[O-])cc1)N(Cc1ccc(Br)cc1)N1C(=O)CCCC1=O,101.1,-14.9,-46.4,-0.5,110.3
Cc1nn(C)c(C)c1N=Cc1c(O)ccc2ccccc12,93.6,37.4,-52.6,0.09,105.2
COc1ccc(CC(=O)Nc2ccc3c(c2)OCO3)cc1S(=O)(=O)N1CCOCC1,76.8,-4.3,-32.0,1.06,76.9
Cc1ccc(O)c(C(=O)CC(=O)c2cccc(F)c2)c1,38.2,-3.7,51.1*,-1.92,39.7
CC(=O)Oc1ccc2ccccc2c1C(NC(=O)Cc1ccccc1)c1ccccc1Cl (stereo not drawn),3.9*,2.3,-17.1,-1.16,1.4*
CCCC(NS(=O)(=O)c1ccc(C)cc1)C(=O)O (stereo not drawn),97.7,-5.2,-41.1,1.04,90.9
COc1ccc(C2Nc3ccccc3C(=O)N2Cc2ccco2)cc1COc1ccc(F)cc1 (stereo not drawn),54.8,nt,-19.0,-1.21,52.5
Cc1cc(C(=O)c2ccc(Cl)cc2)c(NC(=O)CCl)s1,4.2*,-0.6,-36.4,-0.72,1.8*
CCOc1ccc(NC(=O)COC(=O)c2cccnc2)cc1,104.2,-4.7,-63.4,0.52,109.2
CC(NC(=O)CCc1ccccc1)c1cc2c(cc1Cl)OCCO2 (stereo not drawn),83.6,1.2,-0.7,-1.15,82.0
c1ccc2nc3ccccc3nc2c1,93.9,-8.3,59.6*,-0.26,97.2
Cc1oc2c(c1C(=O)N1CCC(C)CC1)C(=O)c1ccccc1C2=O,1.6*,2.4,29.1,-1.67,1.5*
c1ccc(-c2nc3ccccc3o2)nc1,99.1,-23.7,8.4,1.64,96.4
CC(=O)Nc1ccccc1O,94.5,0.0,4.3,0.68,104.0
O=C(NC(=S)NNC(=O)c1ccc(Cl)cc1Cl)c1cccnc1,47.9,44.0*,-5.8,-0.15,51.8
